Assay results of several laboratories.
Protocols differ between the studies behind these lines. ≈ marks a conversion by molar mass, not a printed value.

CCS(=O)(=O)Oc1ccc(C=NNC(=O)CSc2nc3ccc(Cl)cc3c(=O)n2-c2ccccc2)cc1  inhibition zone (Bacillus cereus; microbial growth, well diffusion; 20 µg/mL): 2 mm
COc1cccc(CNc2ccc(C(=O)O)cc2)c1  IC50 (NCI-H69; cell growth or viability, resazurin; 72 h): > 100 µM
Cc1cccc2c(=O)n(-c3ccccc3)c(SCC(=O)NN=Cc3ccc(OS(C)(=O)=O)cc3)nc12  inhibition zone (Bacillus cereus; microbial growth, well diffusion; 20 µg/mL): 2 mm
CC(C)(C)c1cc(NC(=O)Nc2ccc(-c3cn4c(n3)sc3cc(OCCN5CCOCC5)ccc34)cc2)no1  GI50 (BJ; cell growth or viability; 72 h): > 10 µM
COc1cc(CNc2ccc(C(=O)O)cc2)cc(OC)c1O  IC50 (NCI-H69; cell growth or viability, resazurin; 72 h): > 100 µM
CN(C)CCNC(=O)c1ccc(-c2nc3ccc4[nH]ncc4c3c3c2CCCCC3)c(F)c1  GI50 (BJ; cell growth or viability; 72 h): 6.58 µM
CC(=O)C1=NN(c2ccc([N+](=O)[O-])cc2)C(=C(C#N)C(=O)c2ccc(Nc3cnccn3)cc2)S1  MIC (Salmonella enterica; microbial growth, broth dilution; ATCC13076 TYPHIMURIUM): 12.5 µg/mL (≈ 25.7 µM)
COc1ccccc1CNc1ccc(C(=O)O)cc1  IC50 (NCI-H69; cell growth or viability, resazurin; 72 h): > 100 µM
CC(=O)OCC1=C(C(=O)O)N2C(=O)[C@@H](NC(=O)Cc3cccs3)[C@H]2SC1  MIC (Salmonella enterica; microbial growth, broth dilution; ATCC13076 TYPHIMURIUM): 3.12 µg/mL (≈ 7.88 µM)
CN(C)c1ccc(CNc2ccc(C(=O)O)cc2)cc1  IC50 (NCI-H69; cell growth or viability, resazurin; 72 h): > 100 µM
COc1ccc(N2N=C(C(C)=O)SC2=C(C#N)C(=O)c2ccc(Nc3cnccn3)cc2)cc1  MIC (Salmonella enterica; microbial growth, broth dilution; ATCC13076 TYPHIMURIUM): 50 µg/mL (≈ 106 µM)
CCCS(=O)(=O)Oc1ccc(C=NNC(=O)CSc2nc3c(C)cccc3c(=O)n2-c2ccccc2)cc1OC  MIC (Salmonella enterica; microbial growth, broth dilution; TYPHIMURIUM): 49 µg/mL (≈ 84.4 µM)
CN(C)CCNC(=O)c1ccc(-c2nc3ccc4[nH]ncc4c3c3c2CCCCC3)cc1  GI50 (BJ; cell growth or viability; 72 h): 8.63 µM
O=C(O)c1cn(C2CC2)c2cc(N3CCNCC3)c(F)cc2c1=O  inhibition zone (Bacillus cereus; microbial growth, well diffusion; 20 µg/mL): 5 mm
Cc1n[nH]c2ccc3nc(-c4ccc(C(=O)NCCN(C)C)cc4F)c4c(c3c12)CCCC4  GI50 (BJ; cell growth or viability; 72 h): 2.21 µM
CCCS(=O)(=O)Oc1ccc(C=NNC(=O)CSc2nc3ccc(Cl)cc3c(=O)n2-c2ccccc2)cc1OC  inhibition zone (Bacillus cereus; microbial growth, well diffusion; 20 µg/mL): 2 mm
CCc1nc(C(N)=O)c(Nc2ccc(N3CCC(N4CCN(C)CC4)CC3)c(OC)c2)nc1NC1CCOCC1  GI50 (BJ; cell growth or viability; 72 h): > 10 µM
COc1ccc(-n2nc(C(=O)c3ccc(Nc4cnccn4)cc3)sc2=N)cc1  MIC (Salmonella enterica; microbial growth, broth dilution; ATCC13076 TYPHIMURIUM): 50 µg/mL (≈ 124 µM)
